Laboratory results as given in PMC9527016 (Toxicology letters, 2020).

Experiments:
[1] = system: cysteine peptide Ac-RFAACAA-COOH; test: Cysteine peptide depletion, RapidFire-MS/MS DPRA; assay type: biochemical; conditions: for Detection as sensitizer in the cysteine peptide depletion assay: threshold defined by OECD test guideline 442C
[2] = system: lysine peptide Ac-RFAAKAA-COOH; test: Lysine peptide depletion, RapidFire-MS/MS DPRA; assay type: biochemical
In short: (§1)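 Lysine peptide (Ac-RFAAKAA-COOH) and alanine internal-standard peptide are mixed, each at 0.5 mM final, in acetate ammonia buffer pH 10.2. Test compound in DMSO […] is added in a 384-well plate and incubated 24 h at room temperature. The range is 12 μM–50 mM or 25 μM–100 mM. Samples are diluted to 0.05 μM, then analysed by C4 SPE with triple-quadrupole MRM. Peptide area is normalised to DMSO wells.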

[3] = system: lysine peptide Ac-RFAAKAA-COOH; test: Lysine peptide depletion, HPLC-TOF-MS; assay type: biochemical
In short: (§2)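 Peptide mixtures are separated on a C18 column (2.1×150 mm, 1.7 μm) at 60 °C and 0.4 mL/min. Mobile phases are water and acetonitrile with 0.1% formic acid, run over a 22 min gradient. Detection is by positive-mode ESI-TOF MS over m/z 150–1700. Seven concentrations of test compound are tested. Integrated lysine or alanine peptide area is normalised to the DMSO control.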

[4] = system: alanine peptide Ac-RFAAAAA-COOH; test: Alanine peptide; assay type: biochemical
In short: as §1

[5] = system: alanine peptide Ac-RFAAAAA-COOH; test: Alanine peptide signal, HPLC-TOF-MS; assay type: biochemical
In short: as §2

[6] = system: lysine peptide; conditions: cited from earlier work
[7] = Precipitation in lysine peptide buffer; assay type: physicochemical; conditions: 100 mM added into the lysine peptide buffer
[8] = system: cysteine peptide Ac-RFAACAA-COOH; test: Confirmation of chemical-cysteine peptide adduct by HPLC-TOF-MS; assay type: biochemical; conditions: HPLC-TOF-MS after 24 h incubation; Figure 6
In short: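 Cysteine peptide (Ac-RFAACAA-COOH) is mixed with alanine peptide and incubated with test compound for 24 h. The mixture is run by C18 LC (60 °C, 0.4 mL/min, 22 min water/acetonitrile 0.1% formic acid gradient) with positive-mode ESI-TOF MS over m/z 150–1700. Total ion chromatograms are recorded, and mass spectra of selected peaks are inspected for adduct or peptide dimer masses.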

For `C=C(C)C(=O)OCC(C)O` (stereo not shown) [2-Propenoic acid, 2-methyl-, monoester with 1,2-propanedio], the “Detection as sensitizer in the cysteine peptide depletion assay” value (“Detection as sensitizer” for short) [1] was “not detected”.
In the case of `CCCOC(=O)c1cc(O)c(O)c(O)c1` [Propyl gallate], the “Depletion of the lysine peptide at the highest tested concentrations” value [2] is reported as “more than 50%”.
With `O=CCCCC=O` [Glutaraldehyde] the “Lysine peptide signal vs concentration, HPLC-TOF-MS” value ([3]; Figure 5E) was “decreased in a concentration-dependent manner”, the “Alanine peptide signal vs concentration, RapidFire-MS/MS” value ([4]; Figure 5D) was “decreased in a concentration-dependent manner” and the “Depletion of the lysine peptide at the highest tested concentrations” value [2] was “more than 50%”. For the same compound, the “Lysine peptide signal vs concentration, RapidFire-MS/MS” value ([2]; lysine peptide area only, Figure 5E) was “decreased in a concentration-dependent manner” and the “Alanine peptide signal vs concentration, HPLC-TOF-MS” value ([5]; Figure 5D) was “decreased in a concentration-dependent manner”.
In the case of `C=CC(=O)OCC` [Ethyl acrylate], the “Detection as sensitizer” value [1] is reported as “not detected” and the “Depletion of the lysine peptide at the highest tested concentrations” value [2] is reported as “more than 50%”.
With `O=CCc1ccccc1` [Phenylacetaldehyde] the “Detection as sensitizer” value [1] was “not detected”.
In the case of `CCCCCCCCCCCCOC(=O)c1cc(O)c(O)c(O)c1` [Dodecyl gallate], the “Detection as sensitizer” value [1] is reported as “not detected”.
In the case of `CCCCCC` [n-Hexane], the “Efficacy (% peptide depletion), cysteine peptide” value ([1]; pH 7.5) is reported as “Inactive” and the “IC50 (M), depletion of cysteine peptide” value ([1]; pH 7.5) is reported as “Inactive”.
In the case of `CCCCCCCCCCCCCCCC(=O)Cl` [Palmitoyl chloride], the “Lysine peptide depletion (literature)” value ([6]; ref No, O.T., 2015) is given as “almost completely depleted lysine peptide”, the “Precipitation on addition to lysine peptide buffer” value [7] is given as “immediate precipitation” and the “Detection as sensitizer” value [1] is given as “not detected”.
For `O=C(NCNC(=O)NC1C(=O)NC(=O)N1CO)NC1C(=O)NC(=O)N1CO` (stereo not shown) [Imidazolidinyl urea], the “Detection as sensitizer” value [1] was “not detected”.
In the case of `C=CC(=O)OCCO` [Hydroxyethyl acrylate], the “Depletion of the lysine peptide at the highest tested concentrations” value [2] is reported as “more than 50%”.
In the case of `C=C(C)C(=O)OCCOC(=O)C(=C)C` [Ethylene glycol dimethacrylate], the “Adduct formation with cysteine peptide” value [8] is reported as “formed adduct peak with cysteine peptide”.
With `O=C/C=C/c1ccccc1` [Cinnamic aldehyde] the “Lysine peptide signal, HPLC-TOF-MS” value ([3]; at 100 mM, Figure 5B) was “slight decrease”, the “Decrease in alanine peptide signal (depletion), RapidFire-MS/MS” value ([4]; high concentrations (above 1 mM), area normalized to DMSO, Figure 5A) was greater than 60% and the “Alanine peptide signal, HPLC-TOF-MS” value ([5]; 7-point concentration range, Figure 5A) was “no changes were observed”. The “Adduct formation with cysteine peptide” value [8] was “formed adduct peak with cysteine peptide”.
In the case of `Oc1ccc(O)cc1` [Hydroquinone], the “Depletion of the lysine peptide” value ([6]; at 0.5 mM, ref Gerberick et al., 2004) is listed as 83.3% and the “Depletion of the lysine peptide at the highest tested concentrations” value [2] is listed as “more than 50%”.
